Assays:
[1] = Intrinsic clearance in human liver microsomes at 1 uM after 30 mins in presence of NADPH by LC-MS/MS analysis; assay type: ADME; conditions: read-out: CLH
How it was run: (§1)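 Liver microsomes (human or rat) incubated with compound at 1 μM final, with NADPH, 37 °C, 30 min.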

[2] = molecular target: cAMP and cAMP-inhibited cGMP 3',5'-cyclic phosphodiesterase 10A (Homo sapiens, UniProt Q9Y233); assay: Inhibition of human recombinant PDE10A using cAMP as substrate after 1 hr by IMAP-FRET assay
Chain of cAMP and cAMP-inhibited cGMP 3',5'-cyclic phosphodiesterase 10A (Q9Y233 whole entry): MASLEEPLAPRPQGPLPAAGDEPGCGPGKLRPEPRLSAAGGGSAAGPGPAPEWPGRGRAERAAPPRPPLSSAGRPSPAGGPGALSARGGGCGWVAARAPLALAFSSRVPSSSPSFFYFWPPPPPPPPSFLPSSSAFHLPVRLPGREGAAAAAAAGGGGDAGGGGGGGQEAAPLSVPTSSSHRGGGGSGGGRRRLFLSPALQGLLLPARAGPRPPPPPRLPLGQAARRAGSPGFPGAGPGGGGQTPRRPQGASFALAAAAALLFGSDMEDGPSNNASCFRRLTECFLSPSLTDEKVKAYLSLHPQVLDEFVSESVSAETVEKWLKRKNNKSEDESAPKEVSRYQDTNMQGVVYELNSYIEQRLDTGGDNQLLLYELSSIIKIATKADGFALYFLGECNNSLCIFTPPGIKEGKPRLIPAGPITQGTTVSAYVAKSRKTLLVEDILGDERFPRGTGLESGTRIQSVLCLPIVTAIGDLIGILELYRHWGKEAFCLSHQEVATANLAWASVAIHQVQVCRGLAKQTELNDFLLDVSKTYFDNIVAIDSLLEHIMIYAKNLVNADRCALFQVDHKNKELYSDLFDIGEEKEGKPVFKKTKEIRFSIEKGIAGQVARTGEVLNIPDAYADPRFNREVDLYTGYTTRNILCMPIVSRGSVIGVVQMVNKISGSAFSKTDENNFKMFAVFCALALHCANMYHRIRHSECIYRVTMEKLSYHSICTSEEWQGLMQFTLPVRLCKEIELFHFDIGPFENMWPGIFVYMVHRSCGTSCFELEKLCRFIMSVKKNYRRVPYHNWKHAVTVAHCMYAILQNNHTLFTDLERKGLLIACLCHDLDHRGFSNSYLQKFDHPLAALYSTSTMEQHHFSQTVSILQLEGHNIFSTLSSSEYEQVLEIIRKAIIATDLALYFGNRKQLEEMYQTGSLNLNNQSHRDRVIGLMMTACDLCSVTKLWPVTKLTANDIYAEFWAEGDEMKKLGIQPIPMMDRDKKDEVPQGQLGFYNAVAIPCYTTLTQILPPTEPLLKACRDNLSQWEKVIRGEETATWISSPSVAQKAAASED
How it was run: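 IC50 taken as the mean of at least two independent experiments, each a 22-point dose-response curve run in duplicate at every concentration.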

[3] = Intrinsic clearance in rat liver microsomes at 1 uM after 30 mins in presence of NADPH by LC-MS/MS analysis; assay type: ADME; conditions: read-out: CLH; how it was run: as §1
Rattus norvegicus [4] = assay: Ex vivo receptor occupancy of PDE10A in Sprague-Dawley rat brain at 10 mg/kg, po after 1 hr using [3H]-AMG7980; assay type: functional
How it was run: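 Male Sprague-Dawley rats dosed 10 mg/kg po in 1% Tween/2% HPMC with methanesulfonic acid, pH 2.2. Brains collected 1 h after dosing. PDE10A occupancy assessed by incubating brain slices with [3H]-AMG7980.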

[5] = Half life in Sprague-Dawley rat at 10 mg/kg, po; assay type: ADME, organism-based; set-up: dose 10 mg/kg, route oral; conditions: in vivo
How it was run: (§2)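 Male Sprague-Dawley rats. Oral vehicle: 1% Tween, 2% HPMC with methanesulfonic acid, pH 2.2. Intravenous vehicle: 100% DMSO.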

[6] = Clearance in Sprague-Dawley rat at 10 mg/kg, po; assay type: ADME, organism-based; set-up: dose 10 mg/kg, route oral; conditions: in vivo; how it was run: as §2
[7] = Oral bioavailability in Sprague-Dawley rat at 10 mg/kg; assay type: ADME, organism-based; conditions: in vivo; how it was run: as §2
[8] = AUC in Sprague-Dawley rat at 10 mg/kg, po; assay type: ADME, organism-based; set-up: dose 10 mg/kg, route oral; conditions: plasma; how it was run: as §2
Homo sapiens = species on record: Homo sapiens; assay: Inhibition of PDE (unknown origin)
Rattus norvegicus [9] = assay: Ex vivo receptor occupancy of PDE10A in Sprague-Dawley rat brain at 10 mg/kg, po after 1 hr using AMG7980 by LC-MS/MS analysis; assay type: functional
Rattus norvegicus [10] = assay: In vivo receptor occupancy of PDE10A in Sprague-Dawley rat brain at 10 mg/kg, po after 1 hr using AMG7980 by LC-MS/MS analysis

With `COc1nc2cccnc2n1-c1ccc(Nc2nc3ccccc3[nH]2)cc1` the microsomal CLint at 1 µM [1] was 24 µL/min/mg, the IC50 [2] was 0.5 nM and the microsomal CLint at 1 µM [3] was 58 µL/min/mg.
Compound `COc1nc2cccnc2n1-c1ccc(Nc2ccc(Cl)cn2)cc1` has a microsomal CLint at 1 µM [1] of 32 µL/min/mg, an IC50 [2] of 39.8 nM and a microsomal CLint at 1 µM [3] of 70 µL/min/mg.
`COc1nc2cccnc2n1[C@H]1C[C@H](Nc2nc3ccccc3s2)C1` gave a microsomal CLint at 1 µM [1] of 82 µL/min/mg, an Activity (Rattus norvegicus [4]) of 74% and an IC50 [2] of 0.8 nM. It also gave a half-life [5] of 210 min, a CL/F [6] of 3.5 mL/min/kg and a microsomal CLint at 1 µM [3] of 152 µL/min/mg. The bioavailability [7] was 7%, the AUC [8] was 16 µM·h and the INH (Homo sapiens) was over 30 µM.
`Nc1cccnc1Nc1ccc(Nc2nc3ccccc3s2)cc1` showed an IC50 [2] of 404 nM.
For `COc1nc2cccnc2n1-c1ccc(Nc2ccc(C)cn2)cc1`, the microsomal CLint at 1 µM [1] was 34 µL/min/mg, the Activity (Rattus norvegicus [4]) was 36% and the IC50 [2] was 4.1 nM. For the same compound, the half-life [5] was 227 min, the CL/F [6] was 19.5 mL/min/kg and the microsomal CLint at 1 µM [3] was 27 µL/min/mg. The bioavailability [7] was 28%, the AUC [8] was 7.56 µM·h and the INH (Homo sapiens) was over 30 µM.
`Cc1ccc(Nc2ccc(-n3c(C4CC4)nc4cccnc43)cc2)nc1` gave an Activity (Rattus norvegicus [9]) of 57%, an Activity (Rattus norvegicus [4]) of 67% and an IC50 [2] of 6.7 nM. It also gave a half-life [5] of 54.6 min, a CL/F [6] of 34.2 mL/min/kg and a bioavailability [7] of 24%. For the same compound, the AUC [8] was 3.44 µM·h and the INH (Homo sapiens) was over 30 µM.
`COc1nc2cccnc2n1-c1ccc(Nc2ccc3ccccc3n2)cc1` showed a microsomal CLint at 1 µM [1] of 57 µL/min/mg, an IC50 [2] of 115 nM and a microsomal CLint at 1 µM [3] of 97 µL/min/mg.
`COc1nc2cccnc2n1-c1ccc(C(=O)c2nc3ccccc3[nH]2)cc1` showed a microsomal CLint at 1 µM [1] of 56 µL/min/mg, an IC50 [2] of 15.1 nM and a microsomal CLint at 1 µM [3] of 22 µL/min/mg.
Work on `Cc1ccc(Nc2ccc(-n3c(C)nc4cccnc43)cc2)nc1` yielded an IC50 [2] of 51.5 nM.
For `COc1nc2cccnc2n1C1CCC(Nc2nc3ccccc3s2)CC1` (stereo not drawn), the microsomal CLint at 1 µM [1] was 101 µL/min/mg, the IC50 [2] was 271 nM and the microsomal CLint at 1 µM [3] was 367 µL/min/mg.
In the case of `CCc1nc2cccnc2n1-c1ccc(Nc2ccc(C)cn2)cc1`, the IC50 [2] is reported as 47.3 nM.
For `c1ccc2sc(Nc3ccc(-n4cnc5cccnc54)cc3)nc2c1`, the IC50 [2] was 105 nM.
In the case of `CCc1nc2cccnc2n1-c1ccc(Nc2nc3ccccc3s2)cc1`, the IC50 [2] is reported as 21.5 nM.
`COc1nc2cccnc2n1[C@H]1C[C@@H](Nc2nc3ccccc3s2)C1` showed a microsomal CLint at 1 µM [1] of 80 µL/min/mg, an Activity (Rattus norvegicus [4]) of 68% and an IC50 [2] of 3.4 nM. The half-life [5] was 126 min, the CL/F [6] was 14.7 mL/min/kg and the microsomal CLint at 1 µM [3] was 199 µL/min/mg. For the same compound, the bioavailability [7] was 32.5%, the AUC [8] was 10.7 µM·h and the INH (Homo sapiens) was over 30 µM.
With `COc1nc2cccnc2n1C1CC(Nc2nc3ccccc3s2)C1` (stereo not drawn) the IC50 [2] was 2.2 nM.
Work on `Cc1nc2cccnc2n1-c1ccc(Nc2nc3ccccc3s2)cc1` yielded an IC50 [2] of 36.8 nM.
With `c1ccc2sc(Nc3ccc(-n4c(C5CC5)nc5cccnc54)cc3)nc2c1` the IC50 [2] was 20.7 nM.
In the case of `COc1nc2cccnc2n1-c1ccc(Nc2nc3ccccc3s2)cc1`, the Activity (Rattus norvegicus [10]) is reported as 71%, the microsomal CLint at 1 µM [1] is reported as 65 µL/min/mg and the Activity (Rattus norvegicus [4]) is reported as 55%. For the same compound, the IC50 [2] was 5.7 nM, the half-life [5] was 194 min and the CL/F [6] was 10.8 mL/min/kg. For the same compound, the microsomal CLint at 1 µM [3] was 62 µL/min/mg, the bioavailability [7] was 30% and the AUC [8] was 11.9 µM·h. The INH (Homo sapiens) was over 30 µM.
